TbMetRS inhib: Trypanosoma brucei MetRS inhibition; inhibition, % at 11.9 µM; AID 624268; purified T. brucei MetRS, ATP depletion, Kinase-Glo luminescence; hit rate 0.4% among 360,000;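 active = inhibition above a per-plate cutoff of the control wells' mean inhibition plus 3 SD, cut at about 5.5% in these data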;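 note: 0% = DMSO wells median and 100% = median of wells with control inhibitor compound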
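Dosing: 11.9 µM compound single dose, 0.9% DMSO; Assay system: purified T. brucei MetRS enzyme; Measured by: Kinase-Glo luciferase luminescence reporting remaining unconsumed ATP; Schedule: 15 min plus 2 h at 25 °C.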
DAGLB inhibitor: diacylglycerol lipase beta (human) inhibition; inhibition, % at 5.17 µM; Q8NCG7; hit rate 0.059% among 340,000; HEK293T DAGLB membrane lysate, EnzChek fluorogenic substrate; AID 504411; in the data active = inhibition above about 34%;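 note: 0% = enzyme with vehicle and 100% = wells lacking enzyme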
PLCg1 inh: inhibitors of human phospholipase C gamma1. P19174. inhibition, % at 12.2 µM. purified PLC-gamma1, fluorogenic substrate, fluorescence. hit rate 0.84% among 370,000; in the data active = inhibition above about 9.5%
HGIII-sPLA2 inh: Inhibits HGIII-sPLA2 liposome hydrolysis, primary screen. hit rate 0.56% among 370,000. QFRET BODIPY PC-A2 liposome hydrolysis, fluorescence. inhibition, % at 12.2 µM. AID 743126;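 active = inhibition above mean plus 3 SD of compounds lying within the high and low control bounds, cut at about 19% in these data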;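 note: 0% = median of test compound wells and 100% = no enzyme DMSO wells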
PLC-beta3 inh: blocks human PLC-beta3 enzyme activity | hit rate 0.18% among 370,000 | inhibition, % at 12.2 µM | Purified PLC-beta3, fluorogenic substrate, fluorescence; in the data active = inhibition above about 11%;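 note: 0% = median of compound wells on plate and 100% = full blocker control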
sPLA2 confirm: human GIII-sPLA2 inhibition, confirmation; shares compounds with HGIII-sPLA2 inh; recombinant hGIII-sPLA2, BODIPY PC-A2 QFRET fluorescence; inhibition, % at 12.2 µM; hit rate 34% among 2,000;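 active = mean inhibition across triplicates above the hit cutoff set in the earlier primary screen, cut at about 19% in these data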;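 note: 0% = enzyme with DMSO and 100% = DMSO wells lacking enzyme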
BODIPY interf: optically interferes with 535nm fluorescence in sPLA2 counter-screen. BODIPY FL product fluorescence interference, QFRET. hit rate 8.5% among 2,000. shares compounds with HGIII-sPLA2 inh. inhibition, % at 12.2 µM;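 active = average inhibition above the solvent-only control mean plus 3 SD, cut at about 6% in these data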;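 note: 0% = DMSO with substrate plus product and 100% = DMSO with substrate alone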
Starred values were filed as active, the others as inactive; i = inactive; · = no result shown. Most compounds without a hit are left out; they make up all but 1.9% or so of the library.

SMILES | TbMetRS inhib | DAGLB inhibitor | PLCg1 inh | HGIII-sPLA2 inh | PLC-beta3 inh | sPLA2 confirm | BODIPY interf
COc1ccc(CNc2nc3ccccc3n2C)c(O)c1 | 3.1 | 2.0 | 2.6 | -2.6 | 3.6 | · | ·
O=C(CSc1nnc(NCc2ccccc2)s1)N1CCOCC1 | -0.1 | -2.3 | 9.2 | 27.1* | -1.9 | -1.9 | -4.9
Cc1ccc(/C=N/NC(=O)CSc2nc3ccccc3c(=O)n2-c2ccccc2)s1 | -0.6 | 0.9 | 0.5 | 19.3* | 0.6 | 2.6 | 1.9
CCCCN1CN2Cc3cc(F)ccc3C2CS1(=O)=O (stereo not given) | · | · | -2.5 | 2.4 | -1.0 | · | ·
O=C(CSc1nnc(-c2cccnc2)n1-c1ccc(Cl)cc1)c1ccc2ccccc2c1 | · | · | -3.3 | -10.5 | -3.2 | · | ·

Assay outcomes (PubChem)
